Tested on: HEK-293T
Test: Multiplex assay against HEK293T;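 on Population Tubulin-Different-Phenotype (%): share of the cells with healthy nuclei that show this phenotype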
Type: toxicity, cell-based
Details: human
How it was run: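 Hoechst33342, BioTracker Green Microtubule Cytoskeleton Dye, MitoTracker Red and Annexin V Alexa Fluor 680 were added to live cells at seeding, and imaging on a CQ1 microscope at 37°C and 5% CO2 followed compound addition. Gating by CellPathfinder machine learning separated cells into Hoechst high-intensity objects or normal cells, then normal cells into healthy, pyknosed or fragmented nuclei, then pyknosed cells into mitotic or apoptotic. Per cents of healthy-nucleus cells are reported for the tubulin, mitochondrial-mass and membrane-permeability phenotypes.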

[1] = 12 h, 1 µM, compound concentration 1 uM, replicate 1
[2] = 12 h, 1 µM, compound concentration 1 uM, replicate 2
[3] = 12 h, 10 µM, compound concentration 10 uM, replicate 1
[4] = 12 h, 10 µM, compound concentration 10 uM, replicate 2
[5] = 24 h, 1 µM, compound concentration 1 uM, replicate 1
[6] = 24 h, 1 µM, compound concentration 1 uM, replicate 2
[7] = 24 h, 10 µM, compound concentration 10 uM, replicate 1
[8] = 24 h, 10 µM, compound concentration 10 uM, replicate 2
[9] = 48 h, 1 µM, compound concentration 1 uM, replicate 1
[10] = 48 h, 1 µM, compound concentration 1 uM, replicate 2
[11] = 48 h, 10 µM, compound concentration 10 uM, replicate 1
[12] = 48 h, 10 µM, compound concentration 10 uM, replicate 2

COc1ccccc1CN[C@H]1C2CCN(CC2)[C@H]1C(c1ccccc1)c1ccccc1 [CP-96345]
Population Apoptotic (%) [1]: 61%
Population Fragmented Nuclei (%) [1]: 12%
Population Healthy Nuclei (%) [1]: 37%
Population Hoechst High Intensity Objects (%) [1]: 13%
Population Membrane Permeable-Phenotype (%) [1]: 0%
Population Mitochondria Different-Phenotype (%) [1]: 90%
Population Mitotic Cells (%) [1]: 38%
Population Normal (%) [1]: 86%
Population Pyknosed Nuclei (%) [1]: 50%
Population Tubulin-Different-Phenotype (%) [1]: 80%
Total Cell Count [1]: 250
Population Apoptotic (%) [2]: 8%
Population Fragmented Nuclei (%) [2]: 3%
Population Healthy Nuclei (%) [2]: 54%
Population Hoechst High Intensity Objects (%) [2]: 3%
Population Membrane Permeable-Phenotype (%) [2]: 10%
Population Mitochondria Different-Phenotype (%) [2]: 17%
Population Mitotic Cells (%) [2]: 91%
Population Normal (%) [2]: 96%
Population Pyknosed Nuclei (%) [2]: 42%
Population Tubulin-Different-Phenotype (%) [2]: 21%
Total Cell Count [2]: 244
Population Apoptotic (%) [3]: 79%
Population Fragmented Nuclei (%) [3]: 9%
Population Healthy Nuclei (%) [3]: 27%
Population Hoechst High Intensity Objects (%) [3]: 13%
Population Membrane Permeable-Phenotype (%) [3]: 2%
Population Mitochondria Different-Phenotype (%) [3]: 100%
Population Mitotic Cells (%) [3]: 20%
Population Normal (%) [3]: 86%
Population Pyknosed Nuclei (%) [3]: 63%
Population Tubulin-Different-Phenotype (%) [3]: 97%
Total Cell Count [3]: 296
Population Apoptotic (%) [4]: 25%
Population Fragmented Nuclei (%) [4]: 2%
Population Healthy Nuclei (%) [4]: 36%
Population Hoechst High Intensity Objects (%) [4]: 4%
Population Membrane Permeable-Phenotype (%) [4]: 6%
Population Mitochondria Different-Phenotype (%) [4]: 77%
Population Mitotic Cells (%) [4]: 74%
Population Normal (%) [4]: 95%
Population Pyknosed Nuclei (%) [4]: 60%
Population Tubulin-Different-Phenotype (%) [4]: 74%
Total Cell Count [4]: 179
Population Apoptotic (%) [5]: 56%
Population Fragmented Nuclei (%) [5]: 11%
Population Healthy Nuclei (%) [5]: 45%
Population Hoechst High Intensity Objects (%) [5]: 16%
Population Membrane Permeable-Phenotype (%) [5]: 6%
Population Mitochondria Different-Phenotype (%) [5]: 87%
Population Mitotic Cells (%) [5]: 43%
Population Normal (%) [5]: 83%
Population Pyknosed Nuclei (%) [5]: 43%
Population Tubulin-Different-Phenotype (%) [5]: 67%
Total Cell Count [5]: 253
Population Apoptotic (%) [6]: 10%
Population Fragmented Nuclei (%) [6]: 2%
Population Healthy Nuclei (%) [6]: 67%
Population Hoechst High Intensity Objects (%) [6]: 3%
Population Membrane Permeable-Phenotype (%) [6]: 5%
Population Mitochondria Different-Phenotype (%) [6]: 14%
Population Mitotic Cells (%) [6]: 89%
Population Normal (%) [6]: 97%
Population Pyknosed Nuclei (%) [6]: 30%
Population Tubulin-Different-Phenotype (%) [6]: 20%
Total Cell Count [6]: 333
Population Apoptotic (%) [7]: 81%
Population Fragmented Nuclei (%) [7]: 13%
Population Healthy Nuclei (%) [7]: 39%
Population Hoechst High Intensity Objects (%) [7]: 11%
Population Membrane Permeable-Phenotype (%) [7]: 0%
Population Mitochondria Different-Phenotype (%) [7]: 100%
Population Mitotic Cells (%) [7]: 18%
Population Normal (%) [7]: 88%
Population Pyknosed Nuclei (%) [7]: 47%
Population Tubulin-Different-Phenotype (%) [7]: 99%
Total Cell Count [7]: 298
Population Apoptotic (%) [8]: 26%
Population Fragmented Nuclei (%) [8]: 5%
Population Healthy Nuclei (%) [8]: 44%
Population Hoechst High Intensity Objects (%) [8]: 2%
Population Membrane Permeable-Phenotype (%) [8]: 4%
Population Mitochondria Different-Phenotype (%) [8]: 75%
Population Mitotic Cells (%) [8]: 73%
Population Normal (%) [8]: 97%
Population Pyknosed Nuclei (%) [8]: 50%
Population Tubulin-Different-Phenotype (%) [8]: 72%
Total Cell Count [8]: 218
Population Apoptotic (%) [9]: 48%
Population Fragmented Nuclei (%) [9]: 15%
Population Healthy Nuclei (%) [9]: 48%
Population Hoechst High Intensity Objects (%) [9]: 14%
Population Membrane Permeable-Phenotype (%) [9]: 4%
Population Mitochondria Different-Phenotype (%) [9]: 57%
Population Mitotic Cells (%) [9]: 51%
Population Normal (%) [9]: 85%
Population Pyknosed Nuclei (%) [9]: 36%
Population Tubulin-Different-Phenotype (%) [9]: 58%
Total Cell Count [9]: 334
Population Apoptotic (%) [10]: 8%
Population Fragmented Nuclei (%) [10]: 3%
Population Healthy Nuclei (%) [10]: 86%
Population Hoechst High Intensity Objects (%) [10]: 2%
Population Membrane Permeable-Phenotype (%) [10]: 6%
Population Mitochondria Different-Phenotype (%) [10]: 4%
Population Mitotic Cells (%) [10]: 91%
Population Normal (%) [10]: 97%
Population Pyknosed Nuclei (%) [10]: 9%
Population Tubulin-Different-Phenotype (%) [10]: 13%
Total Cell Count [10]: 612
Population Apoptotic (%) [11]: 79%
Population Fragmented Nuclei (%) [11]: 16%
Population Healthy Nuclei (%) [11]: 55%
Population Hoechst High Intensity Objects (%) [11]: 13%
Population Membrane Permeable-Phenotype (%) [11]: 0%
Population Mitochondria Different-Phenotype (%) [11]: 98%
Population Mitotic Cells (%) [11]: 20%
Population Normal (%) [11]: 86%
Population Pyknosed Nuclei (%) [11]: 28%
Population Tubulin-Different-Phenotype (%) [11]: 94%
Total Cell Count [11]: 327
Population Apoptotic (%) [12]: 39%
Population Fragmented Nuclei (%) [12]: 3%
Population Healthy Nuclei (%) [12]: 71%
Population Hoechst High Intensity Objects (%) [12]: 2%
Population Membrane Permeable-Phenotype (%) [12]: 4%
Population Mitochondria Different-Phenotype (%) [12]: 39%
Population Mitotic Cells (%) [12]: 60%
Population Normal (%) [12]: 97%
Population Pyknosed Nuclei (%) [12]: 25%
Population Tubulin-Different-Phenotype (%) [12]: 63%
Total Cell Count [12]: 330

Reference: ChEMBL document CHEMBL4689842, “EUbOPEN Chemogenomics Library wave 1” (2021)
